A selection: hits, their analogues and other compounds. The true share with any hit is near 1.9%.
TDP2 inh: blocks human TDP2 phosphodiesterase activity | O95551 | inhibition, % at 12.8 µM | AID 720702 | recombinant TDP2, T5PNP hydrolysis, p-nitrophenol absorbance 415 nm | 0.34% of 370,000 active;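 active = inhibition above the mean of all tested compounds plus 3 SD, set per campaign, cut at about 25% in these data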
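Assay system: recombinant human TDP2 / Reagent: T5PNP substrate at 5 mM, a TopII-DNA adduct mimic / Measured by: epi absorbance from released p-nitrophenol / Evaluation: % inhibition relative to enzyme-containing and enzyme-free wells / Control set: enzyme-free and DMSO wells / Replicates: each compound tested once, singlicate / Schedule: enzyme reaction with compound for 2 h at 37 °C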
LEDGF integ inh: blocks HIV-1 LEDGF/p75-dependent DNA integration; AID 743269; inhibition, % at 3.7 µM; 0.64% of 370,000 active; TR-FRET IN-LEDGF/p75 DNA integration, Eu/Cy5;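 active = inhibition above the screen-wide mean plus 3 SD, cut at about 13% in these data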;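 note: signal is the Cy5 over europium emission ratio at 671 and 618 nm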
UHRF1 MBD2 ctr: human UHRF1 methylated DNA binding inhibitors | inhibition, % at 4.4 µM | 0.75% of 370,000 active | AID 687016 | UHRF1 binding to methylated oligo, TR-FRET; in the data active = inhibition above about 21%;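 note: UHRF1 SRA domain binding a hemimethylated CpG hairpin DNA probe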
MBD2 inh: MBD2-methylated oligo binding inhibition; inhibition, % at 4.4 µM; TR-FRET, MBD2 binding to methylated oligonucleotide; 0.31% of 370,000 active; Q9UBB5; in the data active = inhibition above about 13%
Target sequence (Q9UBB5 whole entry, looked up): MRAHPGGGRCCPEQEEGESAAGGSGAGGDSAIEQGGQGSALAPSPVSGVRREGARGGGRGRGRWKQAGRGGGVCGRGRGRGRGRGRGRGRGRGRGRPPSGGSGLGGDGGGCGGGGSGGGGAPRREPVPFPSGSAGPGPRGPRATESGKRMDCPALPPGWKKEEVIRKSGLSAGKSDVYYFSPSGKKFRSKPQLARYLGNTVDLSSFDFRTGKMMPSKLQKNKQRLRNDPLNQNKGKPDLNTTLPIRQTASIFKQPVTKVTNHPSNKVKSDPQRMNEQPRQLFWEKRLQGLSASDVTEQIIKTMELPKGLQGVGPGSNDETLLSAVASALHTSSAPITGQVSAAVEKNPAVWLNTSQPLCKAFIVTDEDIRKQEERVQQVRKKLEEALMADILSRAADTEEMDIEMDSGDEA
NSD2 HMT inh: NSD2 (human) methyltransferase inhibition. NSD2 peptide methylation, AlphaScreen, 120 min. inhibition, % at 12.5 µM. 0.54% of 310,000 active. AID 743445; in the data active = inhibition above about 50%
CASP6 VEID inh: blocks human caspase-6 cleavage activity; purified caspase-6, Z-VEID-R110 cleavage fluorescence; inhibition, % at 12.5 µM; 0.53% of 350,000 active; AID 686996;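 active = mean inhibition across replicates at least about 35%, with every replicate also reaching that limit, limit read from the data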
Target sequence (P55212 24-179 limits assumed): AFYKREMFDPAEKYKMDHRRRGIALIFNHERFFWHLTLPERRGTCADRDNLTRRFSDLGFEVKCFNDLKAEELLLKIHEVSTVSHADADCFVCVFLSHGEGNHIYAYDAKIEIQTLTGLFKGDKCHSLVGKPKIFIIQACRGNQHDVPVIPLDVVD
Target sequence (P55212 194-293 limits assumed): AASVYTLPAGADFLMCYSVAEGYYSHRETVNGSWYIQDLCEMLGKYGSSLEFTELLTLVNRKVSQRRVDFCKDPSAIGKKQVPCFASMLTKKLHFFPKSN
IN multimer act: counter-screen for LEDGF/p75 integration inhibitors: HIV-1 integrase multimerization activators | shares compounds with LEDGF integ inh | TR-FRET HIV-1 integrase multimerization, biochemical | activation, % at 7.7 µM | 17% of 2,000 active; in the data active = activation above about 8.9%
TR-FRET interf: optically interferes with TR-FRET readout in LEDGF counter-screen. shares compounds with LEDGF integ inh. TR-FRET optical interference counterscreen, HIV-1 IN multimerization. inhibition, % at 7.7 µM. 2,000 tested, under 10 active;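 active = inhibition above the mean over all tested compounds plus 3 SD, which no compound reached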
LEDGF integ conf: LEDGF/p75-dependent HIV-1 integration inhibition, confirmation; shares compounds with LEDGF integ inh; TR-FRET LEDGF/p75-dependent HIV-1 integration, biochemical; inhibition, % at 3.7 µM; 36% of 2,000 active; in the data active = inhibition above about 14%
Hits are given with their value.

How did Cc1cc(C(=O)Nn2cnnc2)ccc1[N+](=O)[O-] do in these assays?
TDP2 inh: inactive; LEDGF integ inh: inactive; UHRF1 MBD2 ctr: inactive; MBD2 inh: inactive; NSD2 HMT inh: inactive; CASP6 VEID inh: inactive

Results for C/C=C/C=C/C(=O)[C@@H]1[C@@H]([C@]2(C)OC(=O)C(C)=C2O)[C@H]2/C(=C(O)/C=C/C=C/C)C(=O)[C@]1(C)C(=O)C2(C)O (some centres not stated) ?
TDP2 inh: inactive; LEDGF integ inh: 45.4; UHRF1 MBD2 ctr: 48.5; MBD2 inh: inactive; CASP6 VEID inh: inactive; IN multimer act: inactive; TR-FRET interf: inactive; LEDGF integ conf: 77.7

How did COC(=O)c1nn(-c2ccccc2)c(=O)cc1O do in these assays?
TDP2 inh: inactive; LEDGF integ inh: inactive; UHRF1 MBD2 ctr: inactive; MBD2 inh: inactive; NSD2 HMT inh: inactive; CASP6 VEID inh: inactive

How did Cc1cc(Cl)cc(C)c1OCCCCN1CCOCC1 do in these assays?
TDP2 inh: inactive; LEDGF integ inh: 15.0; UHRF1 MBD2 ctr: inactive; MBD2 inh: inactive; NSD2 HMT inh: inactive; IN multimer act: inactive; TR-FRET interf: inactive; LEDGF integ conf: inactive

What do the screens show for `Cc1ccc(S(=O)(=O)N(C)C[C@H]2Oc3ccc(NC(=O)Cc4cn(C)c5ccccc45)cc3C(=O)N([C@@H](C)CO)C[C@@H]2C)cc1`?
CASP6 VEID inh: inactive

How did c1cncc(-c2nc(NCCCn3ccnc3)c3ccccc3n2)c1 do in these assays?
TDP2 inh: inactive; LEDGF integ inh: inactive; UHRF1 MBD2 ctr: inactive; MBD2 inh: inactive; NSD2 HMT inh: inactive; CASP6 VEID inh: inactive

Results for Cn1c(=O)n(CCOc2ccccc2Cl)c2ccccc21 ?
TDP2 inh: inactive; LEDGF integ inh: inactive; UHRF1 MBD2 ctr: inactive; MBD2 inh: inactive; NSD2 HMT inh: inactive

Results for COc1ccc(CNC(=S)Nc2ccc(OC)cc2)cc1 ?
TDP2 inh: inactive; LEDGF integ inh: inactive; UHRF1 MBD2 ctr: inactive; MBD2 inh: inactive; NSD2 HMT inh: inactive

What do the screens show for `CC(C)NC(=O)N1CC2(C1)[C@H](c1ccccc1)[C@H](CO)N2C(=O)c1ccccn1`?
CASP6 VEID inh: inactive

Results for O=[N+]([O-])c1ccc(O)c(C=Nc2cccc3ncccc23)c1 ?
TDP2 inh: inactive; LEDGF integ inh: 20.0; UHRF1 MBD2 ctr: inactive; MBD2 inh: inactive; NSD2 HMT inh: inactive; CASP6 VEID inh: inactive; IN multimer act: inactive; TR-FRET interf: inactive; LEDGF integ conf: inactive

How did O=C(Nc1cccc2ccccc12)C1CCN(C(=O)NCc2ccccc2)CC1 do in these assays?
TDP2 inh: inactive; LEDGF integ inh: inactive; UHRF1 MBD2 ctr: inactive; MBD2 inh: inactive; NSD2 HMT inh: inactive

How did CC(=O)c1ccc(NC(=O)C(C)OC(=O)/C=C/c2ccco2)cc1 (configuration not stated) do in these assays?
TDP2 inh: inactive; LEDGF integ inh: 19.3; UHRF1 MBD2 ctr: inactive; MBD2 inh: inactive; NSD2 HMT inh: inactive; CASP6 VEID inh: inactive; IN multimer act: inactive; TR-FRET interf: inactive; LEDGF integ conf: inactive

How did CNC(=O)C[C@@H]1CC[C@@H]2[C@H](COC[C@H](O)CN2C(=O)c2ccc3c(c2)OCO3)O1 do in these assays?
CASP6 VEID inh: inactive

What do the screens show for `NC(=O)Cn1c(=O)n(CCC(=O)NCCSCc2ccccc2)c(=O)c2ccccc21`?
TDP2 inh: inactive; LEDGF integ inh: 64; UHRF1 MBD2 ctr: inactive; MBD2 inh: inactive; NSD2 HMT inh: inactive; CASP6 VEID inh: inactive; IN multimer act: inactive; TR-FRET interf: inactive; LEDGF integ conf: inactive

Results for O=C(COC(=O)c1cc(S(=O)(=O)N2CCOCC2)ccc1Cl)NC1CCCCC1 ?
TDP2 inh: inactive; LEDGF integ inh: 19.3; UHRF1 MBD2 ctr: inactive; MBD2 inh: inactive; CASP6 VEID inh: inactive; IN multimer act: inactive; TR-FRET interf: inactive; LEDGF integ conf: inactive

How did Cc1cccc(NC(=O)Cc2ccc(-c3ccccc3)cc2)n1 do in these assays?
TDP2 inh: inactive; LEDGF integ inh: inactive; UHRF1 MBD2 ctr: inactive; MBD2 inh: inactive; NSD2 HMT inh: inactive; CASP6 VEID inh: inactive

What do the screens show for `Cc1cc2c(c(=O)n1Cc1ccccn1)C(C(C)C)C(C#N)=C(N)O2` (configuration not stated)?
TDP2 inh: inactive; LEDGF integ inh: 16.9; UHRF1 MBD2 ctr: inactive; MBD2 inh: inactive; NSD2 HMT inh: inactive; IN multimer act: inactive; TR-FRET interf: inactive; LEDGF integ conf: inactive

What do the screens show for `Cc1ccc(Oc2ncccc2C(=O)NCC(=O)O)cc1`?
TDP2 inh: inactive; LEDGF integ inh: 17.0; UHRF1 MBD2 ctr: inactive; MBD2 inh: inactive; NSD2 HMT inh: inactive; CASP6 VEID inh: inactive; IN multimer act: inactive; TR-FRET interf: inactive; LEDGF integ conf: inactive

Results for C/C=C/COC(=O)c1[nH]c2c(c1C)C(=O)CC(c1ccco1)C2 (configuration not stated) ?
TDP2 inh: inactive; LEDGF integ inh: 18; UHRF1 MBD2 ctr: inactive; MBD2 inh: inactive; CASP6 VEID inh: inactive; IN multimer act: inactive; TR-FRET interf: inactive; LEDGF integ conf: 21

How did CC(C)OCCCNC(=O)C(=O)NCCCOC(C)C do in these assays?
TDP2 inh: inactive; LEDGF integ inh: inactive; UHRF1 MBD2 ctr: inactive; MBD2 inh: inactive; NSD2 HMT inh: inactive

How did CCSc1nc(-c2ccco2)ccc1C#N do in these assays?
TDP2 inh: inactive; LEDGF integ inh: 16.4; UHRF1 MBD2 ctr: inactive; MBD2 inh: inactive; NSD2 HMT inh: inactive; IN multimer act: inactive; TR-FRET interf: inactive; LEDGF integ conf: inactive

How did COCC(=O)Nc1ccc2c(c1)[C@H]1C[C@H](CC(=O)NCc3ccc4c(c3)OCO4)O[C@@H](CO)[C@H]1O2 do in these assays?
CASP6 VEID inh: inactive

What do the screens show for `O=C(Nc1ccc(N2CCCCC2)cc1)c1cccnc1`?
TDP2 inh: inactive; LEDGF integ inh: inactive; UHRF1 MBD2 ctr: inactive; MBD2 inh: inactive; NSD2 HMT inh: inactive

What do the screens show for `COc1ccccc1S(=O)(=O)N(C)C[C@@H]1Oc2cc(C#CCC3CCCC3)ccc2S(=O)(=O)N([C@H](C)CO)C[C@@H]1C`?
CASP6 VEID inh: inactive
